This passage reports folding enthalpy and Tm results from the array DNA melting data of Ke et al. (doi:10.1101/2024.01.08.574731).

Series [1] can be described thus: folding enthalpy; higher = less favourable; fluorescence melt of hairpins on a sequencing array, two-state fit. The following applies: sodium 0.088 M. The gist of the method:
(§1)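 In 50 mM Na-HEPES pH 8.0 containing 25 mM NaCl, hairpins from the library on a sequenced MiSeq flow cell were imaged for Cy3 fluorescence at 2.5 °C steps up to 60 °C, with Cy3 and quencher oligos annealed. After normalisation to pre-quench Cy3 and to control constructs, two-state fits with bootstrapping gave melting temperature and folding enthalpy. Four replicates were combined by inverse-variance weighting, and fitted temperatures were shifted up by 9.35 °C to match UV melts.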

The nature of series [2]: melting temperature; fluorescence melt of hairpins on a sequencing array, two-state fit, raised by 9.35 °C to match UV melts. The conditions noted are these: sodium 0.088 M. The gist of the method: as §1

For the sequence GGCCTCGAAAGAGTAGCC ((((((....)))..))), the folding enthalpy in series [1] was -25.9 kcal/mol. The Tm in series [2] is 49.2 °C.

In the case of GGCCTCGAAAGAGTCGCC ((((((....)))..))), the folding enthalpy in series [1] was -23.3 kcal/mol. The Tm in series [2] came out at 45 °C.

In the case of GGCCTCGAAAGAGTTGCC ((((((....)))..))), the folding enthalpy in series [1] was -17.2 kcal/mol. In addition, the Tm in series [2] was 45.5 °C.

As to GGCCTGCGAAAGCACGCC (((.(((....))).))), the folding enthalpy in series [1] is -37.6 kcal/mol. For the same sequence, in series [2], the Tm came out at 53.4 °C.

Consider GGCCTGGGAAACCGGGCC ((((.((....)).)))), for which, in series [1], the folding enthalpy was -30.6 kcal/mol. Further, in series [2], the Tm worked out at 66.3 °C.

Regarding GGCCTTCGAAAGAAGCC (((.(((....)))))), in series [1], the folding enthalpy is -27.6 kcal/mol. Besides, the Tm in series [2] was 51.4 °C.

As for GGCCTTGGAAACAGGGTC (.((.((....)).)).), the folding enthalpy in series [1] is -25 kcal/mol. Further, in series [2], the Tm turned out to be 37.6 °C.

For GGCGACGAAAGTCAAGCC ((((((....)))..))), the folding enthalpy in series [1] is -39.6 kcal/mol. Besides, the Tm in series [2] turned out to be 54.7 °C.

With GGCGACGAAAGTCAGGCC ((((((....)))..))), the folding enthalpy in series [1] was -31.3 kcal/mol. Besides, the Tm in series [2] is 55.5 °C.

On to GGCGACGAAAGTCCAGCC ((((((....)))..))), for which the folding enthalpy in series [1] is -27.1 kcal/mol. In addition, the Tm in series [2] worked out at 51.1 °C.

On to GGCGACGAAAGTCCTGCC ((((((....)))..))), for which the folding enthalpy in series [1] is -20.4 kcal/mol. The Tm in series [2] was determined as 46 °C.

As for GGCGACGAAAGTCGGGCC ((((((....)))..))), the folding enthalpy in series [1] is -11 kcal/mol. Also, the Tm in series [2] was 53.3 °C.

Take GGCGACGCGAAAGCGGCC (((..(((....)))))): the folding enthalpy in series [1] is -11.1 kcal/mol. In addition, the Tm in series [2] stood at 57.6 °C.

Turning to GGCGAGCCGAAAGGCGCC (((..(((....)))))), the folding enthalpy in series [1] was -13.1 kcal/mol. The Tm in series [2] worked out at 65 °C.

On to GGCGAGGCGAAAGCCGCC (((..(((....)))))), for which, in series [1], the folding enthalpy was -17.3 kcal/mol. For the same sequence, in series [2], the Tm was found to be 66.9 °C.

GGCGAGGGAAACTTCGCC (((((.(....).))))): the folding enthalpy in series [1] is -50.1 kcal/mol. The Tm in series [2] came out at 57.4 °C.

Regarding GGCGATCGAAAGATAGCC (((.(((....))).))), the folding enthalpy in series [1] is -47 kcal/mol. In addition, the Tm in series [2] was 58 °C.

In the case of GGCGATGGAAACATCACC ((.((((....)))).)), in series [1], the folding enthalpy is -30.3 kcal/mol. Moreover, the Tm in series [2] was found to be 46.2 °C.

Take GGCGCAACGAAAGTTGCC (((..(((....)))))): in series [1], the folding enthalpy is -8.29 kcal/mol. Moreover, the Tm in series [2] turned out to be 47 °C.

GGCGCACGAAAGTGGCC (((.(((....)))))): the folding enthalpy in series [1] is -18.3 kcal/mol. For the same sequence, the Tm in series [2] came to 59.9 °C.

Turning to GGCGCAGGAAACCACGCC ((((..(....)..)))), in series [1], the folding enthalpy is -35.3 kcal/mol. The Tm in series [2] was determined as 47.3 °C.

On to GGCGCAGGAAACTGCGTC (.(((((....))))).), for which the folding enthalpy in series [1] was -20.6 kcal/mol. In addition, the Tm in series [2] came to 66.1 °C.

On to GGCGCCGAAAGGCAGGCC ((((((....)))..))), for which the folding enthalpy in series [1] was -25.1 kcal/mol. Moreover, in series [2], the Tm was found to be 64.9 °C.

As for GGCGCCGAAAGGCCTGCC ((((((....)))..))), in series [1], the folding enthalpy was -16.6 kcal/mol. Besides, in series [2], the Tm stood at 50.8 °C.

Regarding GGCGCCGAAAGGCGAGCC ((((((....)))..))), the folding enthalpy in series [1] was -11.4 kcal/mol. For the same sequence, the Tm in series [2] stood at 57.6 °C.

GGCGCCGAAAGGCTCGCC ((((((....)))..))): the folding enthalpy in series [1] is -19.1 kcal/mol. The Tm in series [2] was determined as 54.5 °C.

As for GGCGCCGAAAGGCTGGCC ((((((....)))..))), the folding enthalpy in series [1] is -22.3 kcal/mol. For the same sequence, in series [2], the Tm amounted to 62.3 °C.

As to GGCGCCGGAAACGACGCC ((((.((....)).)))), in series [1], the folding enthalpy was -33.6 kcal/mol. In addition, in series [2], the Tm was determined as 66.4 °C.

For the sequence GGCGCCGGAAACGGCACC ((.((((....)))).)), the folding enthalpy in series [1] was -26.8 kcal/mol. For the same sequence, in series [2], the Tm worked out at 60.5 °C.

Turning to GGCGCGACGAAAGTCGCC (((..(((....)))))), the folding enthalpy in series [1] was -5.55 kcal/mol. Further, the Tm in series [2] came out at 51.9 °C.

In the case of GGCGCGCCGAAAGGCGCC (((..(((....)))))), the folding enthalpy in series [1] was -4.97 kcal/mol. Besides, in series [2], the Tm worked out at 44.5 °C.

For the sequence GGCGCGGGAAACCACGCC ((((.((....)).)))), the folding enthalpy in series [1] is -48.2 kcal/mol. Also, the Tm in series [2] was found to be 61 °C.

Consider GGCGCGTCGAAAGACGCC (((..(((....)))))), for which the folding enthalpy in series [1] is -7.03 kcal/mol. In addition, the Tm in series [2] came out at 47.8 °C.

As to GGCGCTCGAAAGAGAGCC (((.(((....))).))), the folding enthalpy in series [1] was -36.8 kcal/mol. For the same sequence, in series [2], the Tm is 67.2 °C.

For GGCGCTGGAAACAGCGTC (.(((((....))))).), the folding enthalpy in series [1] was -23 kcal/mol. Besides, in series [2], the Tm is 65.9 °C.

For the sequence GGCGGACGAAAGTCGGCC (((.(((....))).))), the folding enthalpy in series [1] is -39.2 kcal/mol. The Tm in series [2] was found to be 69.3 °C.

On to GGCGGCGAAAGCCAGGCC ((((((....)))..))), for which the folding enthalpy in series [1] is -18.8 kcal/mol. Besides, the Tm in series [2] was 62 °C.

For GGCGGCGAAAGCCGAGCC ((((((....)))..))), in series [1], the folding enthalpy was -12.3 kcal/mol. Also, the Tm in series [2] is 58 °C.

On to GGCGGCGAAAGCCTCGCC ((((((....)))..))), for which the folding enthalpy in series [1] is -20.8 kcal/mol. Besides, the Tm in series [2] was 55.4 °C.

In the case of GGCGGCGAAAGCCTGCC ((((((....))).))), the folding enthalpy in series [1] is -18.9 kcal/mol. For the same sequence, the Tm in series [2] amounted to 68.5 °C.

As to GGCGGCGAAAGCCTTGCC ((((((....)))..))), in series [1], the folding enthalpy is -19.2 kcal/mol. For the same sequence, the Tm in series [2] is 55.1 °C.

Turning to GGCGGCTCGAAAGAGGCC (((..(((....)))))), in series [1], the folding enthalpy is -11.4 kcal/mol. Moreover, in series [2], the Tm turned out to be 51.6 °C.

Turning to GGCGGGGCGAAAGCCGCC (((..(((....)))))), the folding enthalpy in series [1] is -19.9 kcal/mol. Further, the Tm in series [2] was determined as 68.6 °C.

Turning to GGCGGGGGAAACCCCACC ((.((((....)))).)), the folding enthalpy in series [1] is -27.7 kcal/mol. Further, the Tm in series [2] amounted to 56.1 °C.

For the sequence GGCGGGTCGAAAGACGCC (((..(((....)))))), the folding enthalpy in series [1] was -24.8 kcal/mol. For the same sequence, the Tm in series [2] is 58 °C.

For the sequence GGCGGTGGAAACATCGCC ((((.((....)).)))), the folding enthalpy in series [1] is -38.6 kcal/mol. In addition, in series [2], the Tm turned out to be 63.1 °C.

As to GGCGTACGAAAGTATGCC (((.(((....))).))), in series [1], the folding enthalpy is -41.9 kcal/mol. In addition, the Tm in series [2] came to 65.5 °C.

On to GGCGTCACGAAAGTGGCC (((..(((....)))))), for which the folding enthalpy in series [1] is -15.2 kcal/mol. For the same sequence, in series [2], the Tm was determined as 50.3 °C.

As to GGCGTCGAAAGACAAGCC ((((((....)))..))), the folding enthalpy in series [1] was -43.4 kcal/mol. The Tm in series [2] amounted to 55.2 °C.

GGCGTCGAAAGACAGGCC ((((((....)))..))): the folding enthalpy in series [1] is -31.3 kcal/mol. In addition, the Tm in series [2] worked out at 55 °C.

On to GGCGTCGCGAAAGCGGCC (((..(((....)))))), for which, in series [1], the folding enthalpy was -13 kcal/mol. Further, the Tm in series [2] amounted to 58.7 °C.

As for GGCGTCGGAAACGATGCC (((.(((....))).))), the folding enthalpy in series [1] is -38.2 kcal/mol. Moreover, the Tm in series [2] came out at 65.7 °C.

Consider GGCGTCGGAAACGGCGTC (.((.((....)).)).), for which the folding enthalpy in series [1] is -27.7 kcal/mol. In series [2], the Tm was 53.9 °C.

Take GGCGTTACGAAAGTAGCC (((..(((....)))))): the folding enthalpy in series [1] is -39.7 kcal/mol. Also, the Tm in series [2] is 55 °C.
